# Data from ChEMBL document CHEMBL4513216, “Probing the Open Global Health Chemical Diversity Library for Multistage-Active Starting Points for Next-Generation Antimalarials” (ACS Infect Dis, 2020).
# Assay: Toxicity liver stage against HepG2, at 10uM
# Assay type: cell-based
# Design: test concentration 10 uM, cell line HepG2-A16-CD81EGFP
# Conditions: human, HepG2-A16-CD81EGFP cells; read-out: INHIBITION
# In short: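 Uninfected HepG2-A16-CD81EGFP cells, 3 × 10^3 per well, 1536-well, plated on prespotted compound at 10 μM final, parasite-free screening media added to match infected plates; puromycin 10 μM positive, DMSO 0.5% negative; run in parallel with 48 h PbLuc assay at 37 °C, 5% CO2; viability by CellTiter-Glo luminescence, normalized to controls.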
row,Structure (SMILES),cytotoxicity at 10 µM [%]
1,Cc1sc(N)nc1-c1ccc(Cl)cc1,-2.75
2,COc1ccc(CN2CCOC[C@H](OCCC(C)C)C2)cc1,-4.04
3,CC(C)(C)CN[C@@H]1CO[C@H](CNC(=O)c2cccs2)[C@H]1O,-4.23
4,COCCCNC(=O)N1CCN(C(=O)c2nsc3ccccc23)CC1,12
5,CCCc1cc(=O)[nH]c2nnc(SCC(=O)OCC)n12,10.8
6,O=S(=O)(c1cccnc1)N1CCN(CC(O)c2cccs2)CC1 (stereo not given),-4.21
7,O=C(c1nnn(-c2ccccc2)n1)N(CCO)CCO,-1.48
8,O=C(C1CCC2(CCN(c3ncccn3)CC2)CO1)N1CCCC1 (stereo not given),5.59
9,COC[C@@H]1CC[C@H]2[C@H](CCN2S(=O)(=O)Cc2ccccc2)O1,7.43
10,N#Cc1ccc(OC[C@]23COC[C@H]2CN(c2ncccn2)C3)nc1,-1.84
11,CC(=O)N1CCCC2(CN(Cc3ccncc3)CCO2)C1 (stereo not given),7.22
12,Cn1cc(C(=O)N[C@H]2CN(S(C)(=O)=O)[C@@H]3CCCO[C@H]23)cn1,-16
13,c1nc(N2CCOCC2)nc2c1COCC21CCN(CC2CC2)C1 (stereo not given),9.69
14,CCOc1ccc(CNCCCn2ccnc2)cc1OC,-4.78
15,COc1ccc(-n2nc(C(C)=O)c(C(C)=O)c2C)cc1Cl,-0.145
16,Cc1cs/c(=N\C(=O)Cn2nc(N3CCOCC3)ccc2=O)[nH]1,-5.07
17,NC(=O)c1ccc2c(c1)nc1n2CCN(Cc2ccco2)C1,-11.3
18,O=C(Cn1cc(I)cn1)N1CCCCCC1,8.9
19,CN1CCN(c2ncccn2)CC1C(N)=O (stereo not given),15.4
20,CC(C)Nc1n[nH]c2nc(C3CCN(C(=O)c4ccccn4)C3)ccc12 (stereo not given),17
21,CN1CCCC(Cc2nccnc2Cl)CC1 (stereo not given),0.368
22,CC(C)N1CCC(c2cccc(C(=O)N(C)C)n2)CC1,9.23
23,NC(=O)C1(c2cnccn2)CCCN1Cc1ccc(Cl)cc1 (stereo not given),-0.085

row,Structure (SMILES),cytotoxicity at 10 µM [%]
1,CNC(=O)CCc1cc(C)nc(C2CCCN2)n1 (stereo not given),1.77
2,O=S(=O)(Nc1ccc(N2CCOCC2)cc1)c1cccc(F)c1,12
3,Cc1cnn(-c2ccc(S(=O)(=O)N(C)CC(C)(CO)CO)cc2F)c1,12.5
4,CC(C)c1nnc(CN2CCCc3ccc(S(N)(=O)=O)cc32)o1,-1.08
5,CCc1ccc(C(=O)N2CCCN(Cc3csc(CC)n3)CC2)o1,-1.86
6,Cc1ccc(N(CC(=O)N2CCCCC2)C(=O)C2CCCO2)cc1 (stereo not given),13.9
7,Cc1ccc(CNC(=O)N2CCN(S(C)(=O)=O)CC2)n1C,2.22
8,COC(=O)c1cc(NCC(=O)NC(N)=O)cc(C(F)(F)F)c1,-1.06
9,CCc1nc(CN2CCCC(N(C)CCn3cncn3)C2)no1 (stereo not given),-6.5
10,O=C(Nc1cnc(C2CC2)nc1)N1CCC(CN2CCCC2)C1 (stereo not given),18.8
11,O=C(NCc1ccccc1CN1CCCCC1)Nc1nncs1,0.513
12,CSc1cc2c(cc1NC(=O)NCc1ccco1)OCCO2,-5.08
13,Cc1cc2n(n1)CC(CNC1CCN(C(=O)c3ccco3)CC1)CN2 (stereo not given),4
14,COc1cc(NC(=O)c2ccc(C)cc2C)c(C(=O)N(C)C)cc1OC,-0.414
15,CSCC(CCO)NC(=O)Nc1ccc(C)cc1C (stereo not given),1.82
16,COc1ccnc(NC(=O)c2ccsc2)c1,-0.747
17,CC(CO)N1CCN(C(=O)OC(C)(C)C)CC1 (stereo not given),-7.85
18,O=C(c1cnccn1)N1CCN(c2ccnc3ccsc23)CC1,12.6
19,Cc1cccc(C)c1OCCNC(=O)C[S+]([O-])C1CCCC1 (stereo not given),-136
20,CC(C)c1nc(/C=C/c2ccc(O)c(Cl)c2)ncc1C(=O)O,-1.7
21,CNS(=O)(=O)CC(=O)NC(C)Cc1cccc(Cl)c1 (stereo not given),-8.15
22,COc1ccc(CCn2cnc(C#N)n2)cc1,0.866
23,CC(O)CN1CCC(CN(C)Cc2cccc(C#N)c2)CC1 (stereo not given),-1.3

row,Structure (SMILES),cytotoxicity at 10 µM [%]
1,N#Cc1cc(S(N)(=O)=O)ccc1NC1CCc2ccc(F)cc21 (stereo not given),8.08
2,CNS(=O)(=O)c1csc(C(=O)N(C)Cc2ccccc2C)c1,6.78
3,Cc1ccc(S(C)(=O)=O)cc1C(=O)NS(C)(=O)=O,-11.4
4,O=C(Cn1cc(-c2ccccc2)cn1)N1CCNC1=O,6.74
5,O=C1C(Nc2ccc3nccnc3n2)CCN1c1ccccc1F (stereo not given),-10
6,O=C1CC(Nc2ccc3nccnc3n2)CN1c1ccccc1 (stereo not given),-7.76
7,CC(C)(C)c1ncc(CNCC2CCCn3ccnc32)s1 (stereo not given),-6.76
8,Cc1cc(C#N)ccc1S(=O)(=O)N1CCN(C)Cc2ccccc21,5.34
9,CCc1nc(NS(=O)(=O)c2cc(C)ccc2F)no1,-4.71
10,CC(C)CNC(=O)NC(=O)CNc1ccccc1SCC(C)C#N (stereo not given),-8.05
11,OCC1CCCN1c1cc(NCCc2c[nH]c3ccccc23)ncn1 (stereo not given),-7.06
12,NC(=O)c1cc(NC(=O)N2CCCCCC2)ccc1F,0.692
13,CN(C)CCn1c2c(ccc1=O)CCN(Cc1ccncc1)CC2,3.97
14,COCCCNC(=O)c1ccn(-c2ccc3ccccn23)n1,-0.987
15,COc1cc(-c2cc(OC)c(OC)c(OC)c2)ncn1,-2.31
16,CC(C)Nc1nc2c(s1)C(=O)CN(C(=O)NCCc1ccccc1)C2,-5.55
17,COc1ccccc1OC1CN(C(=O)Cc2c(C)nc3ccccn23)C1,-2.27
18,Cc1ccc([C@@H]2CN(C(=O)c3cc(C)no3)C[C@H]2NC(=O)C2CC2)cc1,-1.82
19,CCS(=O)(=O)c1ncc(CN(C)C)n1Cc1ccccc1,1.73
20,COCc1cn(CC2CCN(Cc3nc(C)c[nH]3)CC2)nn1,0.622
21,CCCc1cc(NCCCC2CCOC2)n2nccc2n1 (stereo not given),-0.247
22,CCc1nnc(CN(C)Cc2nc(-c3ccccc3Cl)oc2C)o1,-7.43
23,Cc1cccc(C2CCCN(C(=O)C3CCN(CC(N)=O)CC3)C2)c1 (stereo not given),-7.18

row,Structure (SMILES),cytotoxicity at 10 µM [%]
1,O=C(CCCN1CCCCC1)N1CCC(c2nnc[nH]2)CC1,-7.92
2,COCCN(Cc1cccs1)C(=O)c1ccc(=O)n(C)c1,-4.78
3,COc1ccc2[nH]c(CNc3cc(C4CCNCC4)nc(C)n3)cc2c1,-13.4
4,Cc1[nH]c2c(F)cccc2c1CC(=O)NCc1csc(N(C)C)n1,-1.43
5,COc1cccc(CNC2CCSC2)c1OC (stereo not given),2.25
6,Cn1ccnc1SCCNc1cc(N2CCOCC2)ncn1,4.91
7,CC(NC(=O)Nc1ccccc1CN1CCOCC1)c1nnc(N)s1 (stereo not given),4.84
8,CN(Cc1n[nH]c2c1CCC2)C(=O)c1cc(-c2cccn2C)n[nH]1,5.12
9,Cc1ccc(Cl)c(CN2CCC(c3nccn3C(C)C)CC2)c1F,4.8
10,CCc1ncc2c(n1)CN(C(=O)COC)C2,-19.4
11,CNc1nc(C(=O)N2CCCC(c3nccn3CC3CCC3)C2)cs1 (stereo not given),-16.7
12,CNS(=O)(=O)c1ccc(C)c(C(=O)NCCNc2ncccn2)c1,-1.87
13,COc1c(CNCCC(=O)NC2CCCCC2)c(C(C)C)nn1C,-10.4
14,CCc1nc(CN2CCOC(Cn3cncn3)C2)no1 (stereo not given),-5.71
15,COc1cc(NC(=O)CCn2nc(-c3cccs3)oc2=O)cc(OC)c1,2.9
16,COc1ncccc1CNC(=O)c1cnc(C)cn1,-4.69
17,COCCN(Cc1nc2c(cnn2C)c(=O)[nH]1)C(C)COC (stereo not given),-4.6
18,CCN(CC)C(=O)Cn1ccc2cc(NC(=O)COC)ccc21,-7.89
19,CCc1noc(CN2CCN(C(=O)N(CC)CC)CC2)n1,-1.67
20,CCOc1ccnc(N2CCCN(C(=O)c3cc[nH]c3C)CC2)n1,0.893
21,CCc1n[nH]c(C2CN(C(=O)c3cc4c(s3)CCC4)CCO2)n1 (stereo not given),-4.98
22,Cc1cc(CN2CCN(C(=O)NCc3ccoc3)CC2)no1,-22.5
23,Cc1noc(C)c1CN1CCOC(CNc2cccnn2)C1 (stereo not given),-19

row,Structure (SMILES),cytotoxicity at 10 µM [%]
1,Cc1noc(CCCC(=O)NCC2CCS(=O)(=O)C2)n1 (stereo not given),-16.4
2,CN(C)c1cc(CNC(=O)c2ccc(F)cc2)ccn1,-22.9
3,OCC1CCCN1c1cc(NCc2cccnc2)ncn1 (stereo not given),-16.6
4,Cc1ncsc1CNC(=O)N(CCCO)C1CCc2ccccc21 (stereo not given),-9.99
5,CCN1CCN(c2ccc(CNC(=O)Cc3c(C)noc3C)cn2)CC1,-12.2
6,Cc1cc(NC(=O)CN2CCCC2c2noc(C(C)C)n2)on1 (stereo not given),-6.31
7,COc1cccc(C(=O)NC(CC(=O)O)c2cccs2)c1OC (stereo not given),-8.66
8,Cn1nc2c(cc1=O)CN(CCN1CCCC1=O)CC2,-31.1
9,COc1cccc(C(=O)N2CCCCC2c2nccs2)c1OC (stereo not given),-14.4
10,CC(C)Oc1ncccc1CNC(=O)c1ccc(=O)[nH]n1,-23.8
11,CC(C)c1noc(CCCC(=O)NC2CCS(=O)(=O)C2)n1 (stereo not given),4.67
12,CC(C)c1nnc2n1CCN(C(=O)c1ccc3cc[nH]c3c1)C2,4.02
13,O=C(c1ccccc1-n1cccn1)N1CCCN(c2cccnn2)CC1,7.03
14,c1ccc(N2CCC3(COCCN(Cc4cccs4)C3)C2)nc1 (stereo not given),1.85
15,COCCC(=O)N1CCN(CC2CC2)c2nc(C)ccc2C1,9.88
16,Cc1noc([C@@H]2C[C@H]3CN(CC4CCOCC4)C[C@H]3O2)n1,-137
17,CN1CCOCC12CCN(c1nncs1)CC2,8.16
18,CNC(=O)C1Cn2ccnc2C2(CCN(C(=O)c3ccoc3C)CC2)O1 (stereo not given),-157
19,Cc1noc([C@]23COC[C@H]2CN(C(C)C)C3)n1,1.44
20,O=C1COC2(CCN(Cc3ccc(F)cc3)CC2)CN1,-25.7
21,CC(C)Nc1ccc2nc(C3CCN(C(C)C)CC3)nn2c1,-20.4
22,CC(C)CN1CCC2(CCN(CC3CC3)CC2)C1=O,7.37
23,c1cncc(C[C@H]2[C@H](N3CCOCC3)CCN2Cc2cccs2)c1,8.34
